The values below come from ChEMBL document CHEMBL4819008, “Design, synthesis, and evaluation of "dual-site"-binding diarylpyrimidines targeting both NNIBP and the NNRTI adjacent site of the HIV-1 reverse transcriptase” (Eur J Med Chem, 2021).

In data set [1] the test system is Human immunodeficiency virus 1. As to the kind of experiment: Antiviral activity against wild type HIV1 NL4-3 infected in human TZM-bl cells assessed as reduction in viral infection measured after 1 day by luciferase reporter gene assay based luminiscence assay. The settings on record: Human immunodeficiency virus 1, NL4-3, TZM-bl, 24 h. It is filed as functional, organism-based. In short, it runs like this:
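TZM-bl cells got a single-round infection with 800 TCID50 of NL4-3 at various compound concentrations, top concentration 100 ng/mL. Luminescence was read 1 day post-infection. EC50 is the concentration giving a 50% decrease in luciferase RLU versus control wells, determined in at least triplicate.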

A short description of data set [2]: Cytotoxicity against human TZM-bl cells assessed as reduction in cell viability measured after 1 day by CytoTox-Glo assay. It is filed as cell-based. In short, it runs like this: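 TZM-bl cells were cultured 1 day with various compound concentrations, in parallel with the antiviral assay, top concentration 100 ng/mL. Viable cells were measured by CytoTox-Glo. CC50 is the concentration causing a 50% reduction in cell viability.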

Data set [3] is described as follows: Selectivity index, ratio of CC50 for human TZM-bl cells to EC50 for wild type HIV1 NL4-3 infected in human TZM-bl cells. The format is toxicity, cell-based. The note with it: read-out: Ratio CC50/EC50. In short, it runs like this:
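Selectivity index is CC50/EC50, with both values from the TZM-bl assays: NL4-3 single-round luciferase infection and CytoTox-Glo viability, each over 1 day.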

pEC50: −log10 of the molar value.

As to `Cc1cc(C#N)cc(C)c1Oc1nc(Nc2ccc(C#N)cc2)ncc1/C=C/C(=O)NC1CCN(S(C)(=O)=O)CC1`, the negative logarithm of the EC50 (pEC50) in data set [1] was 7.85. In addition, the CC50 at 24 h in data set [2] was more than 175 nM. Further, in data set [3], the selectivity ratio was more than 12.

Turning to `Cc1cc(C#N)cc(C)c1Oc1nc(Nc2ccc(C#N)cc2)ncc1/C=C/C(=O)N1CCOCC1`, the pEC50 in data set [1] is 7.70. Besides, the CC50 at 24 h in data set [2] was more than 208 nM. Besides, the selectivity ratio in data set [3] is more than 10.

As to `Cc1cc(C#N)cc(C)c1Oc1nc(Nc2ccc(C#N)cc2)ncc1/C=C/C(=O)NC1CCN(S(=O)(=O)C(F)(F)F)CC1`, the pEC50 in data set [1] is less than 6.80. In addition, the CC50 at 24 h in data set [2] is more than 160 nM. Moreover, the selectivity ratio in data set [3] was more than 1.

For the compound `Cc1cc(C#N)cc(C)c1Oc1nc(Nc2ccc(C#N)cc2)ncc1/C=C/C(=O)N1CCN(S(C)(=O)=O)CC1`, in data set [1], the pEC50 is 7.86. The CC50 at 24 h in data set [2] was more than 179 nM. Besides, the selectivity ratio in data set [3] was more than 13.

On to `CCOC(=O)/C=C/c1cnc(Nc2ccc(C#N)cc2)nc1Oc1c(C)cc(C#N)cc1C`, for which the pEC50 in data set [1] was 7.73. The CC50 at 24 h in data set [2] is more than 227 nM. Further, the selectivity ratio in data set [3] was more than 12.

Take `Cc1cc(C#N)cc(C)c1Oc1nc(Nc2ccc(C#N)cc2)ncc1/C=C/C(=O)NC1CCN(C(=O)C(F)(F)F)CC1`: the pEC50 in data set [1] was less than 6.77. Further, the CC50 at 24 h in data set [2] was more than 170 nM. Besides, in data set [3], the selectivity ratio is more than 1.

On to `Cc1cc(C#N)cc(C)c1Oc1nc(Nc2ccc(C#N)cc2)ncc1/C=C/C(=O)NCCc1c[nH]c2ccccc12`, for which the pEC50 in data set [1] was 7.09. In data set [2], the CC50 at 24 h is more than 180 nM. The selectivity ratio in data set [3] was more than 2.

Take `Cc1cc(C#N)cc(C)c1Oc1nc(Nc2ccc(C#N)cc2)ncc1/C=C/C(=O)N1CCN(C=O)CC1`: in data set [1], the pEC50 is 7.31. Besides, the half-maximal cytotoxic concentration (CC50) at 24 h in data set [2] was more than 197 nM. In data set [3], the selectivity ratio is more than 4.

As for `Cc1cc(C#N)cc(C)c1Oc1nc(Nc2ccc(C#N)cc2)ncc1/C=C/C(=O)NC1CC1`, the negative logarithm of the EC50 (pEC50) in data set [1] was 8.29. In addition, the CC50 at 24 h in data set [2] was more than 221 nM. Also, the selectivity ratio in data set [3] was more than 44.

For `Cc1cc(C#N)cc(C)c1Oc1nc(Nc2ccc(C#N)cc2)ncc1/C=C/C(=O)N1CCN(S(=O)(=O)C(F)(F)F)CC1`, in data set [1], the pEC50 is less than 6.79. Besides, the CC50 at 24 h in data set [2] is more than 164 nM. Also, in data set [3], the selectivity ratio is more than 1.

For the compound `Cc1cc(C#N)cc(C)c1Oc1nc(Nc2ccc(C#N)cc2)ncc1/C=C/C(N)=O`, the pEC50 in data set [1] is 8.27. The 50% cytotoxic concentration (CC50) at 24 h in data set [2] was more than 243 nM. Besides, the selectivity ratio in data set [3] is more than 45.

`Cc1cc(C#N)cc(C)c1Oc1nc(Nc2ccc(C#N)cc2)ncc1/C=C/C(=O)NC1CCN(S(C)(=O)=O)C1` (stereo not drawn): the pEC50 in data set [1] is 7.83. Besides, the CC50 at 24 h in data set [2] is more than 179 nM. Also, the selectivity ratio in data set [3] was more than 12.

As to `Cc1cc(C#N)cc(C)c1Oc1nc(Nc2ccc(C#N)cc2)ncc1/C=C/C(=O)NCC1CCN(S(C)(=O)=O)C1` (stereo not drawn), the pEC50 in data set [1] is 7.87. Besides, in data set [2], the cytotoxic concentration (CC50) at 24 h is more than 175 nM. Besides, in data set [3], the selectivity ratio was more than 13.

In the case of `Cc1cc(C#N)cc(C)c1Oc1nc(Nc2ccc(C#N)cc2)ncc1/C=C/C(=O)N1CCN(C(=O)C(F)(F)F)CC1`, the pEC50 in data set [1] is 7.86. In addition, the 50% cytotoxic concentration (CC50) at 24 h in data set [2] is more than 174 nM. For the same compound, the selectivity ratio in data set [3] was more than 13.

For the compound `CC(=O)N1CCN(C(=O)/C=C/c2cnc(Nc3ccc(C#N)cc3)nc2Oc2c(C)cc(C#N)cc2C)CC1`, in data set [1], the pEC50 is 7.30. Moreover, in data set [2], the CC50 at 24 h was more than 192 nM. Further, the selectivity ratio in data set [3] is more than 4.

For the compound `Cc1cc(C#N)cc(C)c1Oc1nc(Nc2ccc(C#N)cc2)ncc1/C=C/C(=O)NCC1CCN(S(C)(=O)=O)CC1`, the negative logarithm of the EC50 (pEC50) in data set [1] is 7.89. The CC50 at 24 h in data set [2] was more than 171 nM. Besides, in data set [3], the selectivity ratio was more than 13.
